Calls of active or inactive are those of the source. The rule behind the calls is not given here.
Legend:
AD293 [1] = assay: Effect on morphological changes in human AD293 cells at 10 uM; format: functional, cell-based
Summary of the method: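 AD293 cells treated with 10 μM compound, followed by LED irradiation or kept unirradiated, then morphology examined by microscopy.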

AD293 [2] = assay: Cytotoxicity against human AD293 cells assessed as cell viability at 0.1 to 10 uM incubated for 24 hrs by MTT assay; format: toxicity, cell-based; details: ad293, 24 h, dose 0.1-10 µM
Summary of the method: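 AD293 cells seeded at 4 × 10^4 cells/well in DMEM with 10% FBS. Next day, compound (100 nM, 1 μM, 10 μM) or vehicle added in serum-free DMEM for 24 h, no irradiation. MTT (5 mg/mL reagent) added for 3 h at 37 °C, formazan dissolved in DMSO, absorbance read at 590 nm. Triplicate wells, four independent experiments.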

[3] = Drug uptake in human AD293 cells assessed as increase in red fluorescence at 10 uM measured after 40 mins by fluorescence imaging based analysis; format: ADME, cell-based; details: ad293, 40 min
[4] = target: T1, Toll-like receptor 7 (Homo sapiens) (UniProt Q9NYK1); assay: Activation of TLR7 in human AD293 cells assessed as IkappaB-alpha degradation at 10 uM preincubated with NAC followed by compound addition and measured after 30 mins under 650nm red light irradiation by Western blot analysis; format: cell-based; details: filed as activator
T1 sequence (whole entry): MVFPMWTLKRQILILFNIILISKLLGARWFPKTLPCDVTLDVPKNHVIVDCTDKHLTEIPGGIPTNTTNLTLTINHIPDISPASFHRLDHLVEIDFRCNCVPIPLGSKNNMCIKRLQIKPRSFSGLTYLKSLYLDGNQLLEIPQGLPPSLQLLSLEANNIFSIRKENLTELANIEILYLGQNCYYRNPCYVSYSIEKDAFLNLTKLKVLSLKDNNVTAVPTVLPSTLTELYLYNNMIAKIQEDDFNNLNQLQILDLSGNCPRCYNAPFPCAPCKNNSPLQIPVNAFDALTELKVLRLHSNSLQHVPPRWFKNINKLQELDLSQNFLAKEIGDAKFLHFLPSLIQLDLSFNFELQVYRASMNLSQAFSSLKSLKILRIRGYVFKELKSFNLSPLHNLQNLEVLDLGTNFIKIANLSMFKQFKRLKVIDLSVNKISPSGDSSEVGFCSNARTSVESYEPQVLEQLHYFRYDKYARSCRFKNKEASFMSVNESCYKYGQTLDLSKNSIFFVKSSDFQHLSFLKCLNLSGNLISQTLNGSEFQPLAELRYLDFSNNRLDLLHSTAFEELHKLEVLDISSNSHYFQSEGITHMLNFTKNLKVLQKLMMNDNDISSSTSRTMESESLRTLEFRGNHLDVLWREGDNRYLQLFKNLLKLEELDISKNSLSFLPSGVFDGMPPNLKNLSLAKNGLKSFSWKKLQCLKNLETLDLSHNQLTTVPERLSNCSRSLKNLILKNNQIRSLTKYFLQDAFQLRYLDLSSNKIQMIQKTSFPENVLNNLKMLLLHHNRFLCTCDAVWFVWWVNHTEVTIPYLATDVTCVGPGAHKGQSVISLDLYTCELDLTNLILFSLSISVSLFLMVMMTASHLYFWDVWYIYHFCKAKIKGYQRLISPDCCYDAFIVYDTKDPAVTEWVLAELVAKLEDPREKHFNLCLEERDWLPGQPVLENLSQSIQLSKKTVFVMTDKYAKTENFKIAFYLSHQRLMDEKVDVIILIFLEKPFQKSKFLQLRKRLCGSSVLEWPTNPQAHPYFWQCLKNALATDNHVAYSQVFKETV
Summary of the method: (§1)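 Stable TLR7-expressing AD293 line made by TLR7 plasmid transfection and hygromycin B selection (250 μg/mL, 10 days). Cells pretreated with N-acetyl-cysteine, then given 10 μM compound, with or without 30 min 650 nm red-light irradiation. Lysates run on 10% SDS-PAGE and blotted to PVDF. Total IκB probed (1:1000) with GAPDH loading control, ECL detection. Means of three experiments.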

[5] = target: T1, Toll-like receptor 7 (Homo sapiens); assay: Activation of TLR7 in human AD293 cells assessed as IkappaB-alpha degradation at 10 uM preincubated with NAC followed by compound addition and measured after 30 mins by Western blot analysis; format: cell-based; summary of the method: as §1
[6] = Upregulation of iNOS mRNA expression in mouse RAW264.7 cells assessed as fold change at 100 nM preincubated with NAC followed by compound addition and measured after 30 mins under 650nm LED light irradiation by real-time PCR analysis; format: functional; details: 0.5 h
Summary of the method: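 RAW264.7 cells seeded at 0.3 million per 35 mm dish. Next day, pretreated with 10 mM N-acetyl-cysteine for 30 min, then given 100 nM compound and 650 nm LED light for 30 min. Total RNA taken 24 h later and reverse transcribed with random primers. SYBR real-time PCR run for 40 cycles (95/60/72 °C). Quantities calculated by the Ct method. Results given as fold change, means ± SD.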

[7] = Photosensitizing ability of the compound assessed as singlet oxygen quantum yield under 600nm monochromatic light irradiation by DPBF based assay relative to control; format: functional
Summary of the method: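 Singlet oxygen generation followed by the decrease in DPBF absorbance under irradiation. DPBF (20–25 μm) used at 5–10-fold excess over compound (2.5–5 μm).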

[8] = Induction of hydroxyl radical assessed as DMPO-OH radical adduct formation under dark condition measured after 10 mins by ESR spectra analysis; format: functional
Summary of the method: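 ESR spectra recorded with DMPO as spin trap to detect superoxide and/or hydroxyl radical adducts, before and after 10 min irradiation of compound.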

[9] = Phototoxicity in human A549 cells assessed as cell viability at 10 uM under 530 ot 650nm 30 mW LED light irradiation and measured after 72 hrs by CCK-8 method relative to control; format: functional; details: A549, light or radiation study, read-out: Activity
Summary of the method: (§2)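 A549, HaCaT and HeLa cells seeded at 2 × 10^3 cells/well in phenol red-free DMEM with 10% FBS. After 24 h, medium replaced with 1% DMSO containing 10 μM compound. After 90 min, one plate kept dark and one exposed to 530 or 650 nm LED (30 mW) for 15 min. Plates incubated 72 h, then CCK-8 read at 450 nm. Viability taken relative to dark control. Triplicates (HaCaT six).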

[10] = Phototoxicity in human HaCaT cells assessed as cell viability at 10 uM under 530 ot 650nm 30 mW LED light irradiation and measured after 72 hrs by CCK-8 method relative to control; format: functional; details: light or radiation study, read-out: Activity; summary of the method: as §2
[11] = Thermal stability of compound in DMSO-d6 at 37.5 degree C measured before 24 hrs by 1H NMR spectroscopy analysis; format: physicochemical
Summary of the method: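 Compound in DMSO-d6 followed by 1H NMR. Degradation taken from the intensity of three signals (one resiquimod, one BODIPY, and the linkage NH), each relative to the DMSO-d6 internal standard, and the three averaged.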

[12] = Photorelease activity of the compound in DMSO-d6 measured within 90 mins under 660nm 400mW LED light by 1H NMR spectroscopy analysis relative to control; format: ADME; details: 1.5 h
[13] = Photorelease activity of the compound in aqueous solution at 30 uM under dark condition by 1H NMR spectroscopy analysis; format: ADME; details: buffer

Drug uptake [3]: Active
Activity [4]: Active
Activity [5]: inactive
Activity [11]: Not_active
Activity [12]: ~ 90%
Activity [13]: Not_active
SMILES: CCOCc1nc2c(NC(=O)OCC3=C4C(C)=CC(/C=C/c5ccc(OCCOCCOCCOC)cc5)=[N+]4[B-](C)(C)n4c(/C=C/c5ccc(OCCOCCOCCOC)cc5)cc(C)c43)nc3ccccc3c2n1CC(C)(C)O
Activity (AD293 [1]): inactive
Activity (AD293 [2]): Non-toxic
fold change (FC) [6]: ~4
Activity [7]: 1.2%
Activity [8]: inactive
viability at 10 µM [9]: 55%
viability at 10 µM [10]: 41%

Reference: ChEMBL document CHEMBL6103596, “Design, Synthesis, and Biological Evaluation of BODIPY-Caged Resiquimod as a Dual-Acting Phototherapeutic” (J Med Chem, 2025)
